From ChEMBL document CHEMBL3808283, “Biological Characterization and in Vivo Assessment of the Activity of a New Synthetic Macrocyclic Antifungal Compound” (J Med Chem, 2016)
Converted amounts (≈) assume the structure as drawn. The source made the active and inactive calls. No cut-off for these calls is given here.

Key:
[1] = Drug transport in Cryptococcus neoformans with damaged cell wall assessed as ABC transpoter-mediated drug accumulation in cytoplasm at 40 uM after 48 hrs by confocal microscopic analysis; type: ADME
Outline: (§1)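 C. albicans ATCC 60193 or Cry. neoformans treated 48 h with the fluorescent probe at 40 µM from a DMSO solution. Cells were washed twice in PBS, fixed in 4% formaldehyde for 30 min at 4 °C, washed again, spotted on glass slides, dried and mounted. Examined by confocal microscopy, with visible, fluorescent and merged images compared against untreated cells.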

Candida albicans [2] = assay: Antifungal activity against Candida albicans ATCC 60193 up to 96 hrs by broth dilution assay; type: functional; settings: ATCC 60193, 96 h
[3] = Drug transport in Candida albicans ATCC 60193 assessed as ABC transpoter-mediated drug accumulation in cytoplasm at 40 uM after 48 hrs by confocal microscopic analysis; type: ADME; outline: as §1
[4] = Drug transport in Candida albicans ATCC 60193 with damaged cell wall assessed as ABC transpoter-mediated drug accumulation in cytoplasm at 40 uM after 48 hrs by confocal microscopic analysis; type: ADME; outline: as §1
[5] = Drug transport in Cryptococcus neoformans assessed as ABC transpoter-mediated drug accumulation in cytoplasm at 40 uM after 48 hrs by confocal microscopic analysis; type: ADME; outline: as §1
Candida albicans [6] = assay: Antifungal activity against Candida albicans isolate DSY654 harboring CDR1/2 deletion mutant at 100 ug/ml by serial dilution assay; type: functional, organism-based
Outline: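 Spot dilution assay: C. albicans cells 10-fold serially diluted from 2 × 10^7 cells/mL, with 5 µL of each dilution spotted onto YEPD agar plates containing the drug.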

[7] = Drug transport in Cryptococcus neoformans assessed as ABC transpoter-mediated drug accumulation at 5 to 80 uM after 24 hrs by confocal microscopic analysis; type: ADME
[8] = Drug transport in Candida albicans ATCC 60193 assessed as ABC transpoter-mediated drug accumulation at 5 to 80 uM after 24 hrs by confocal microscopic analysis; type: ADME
Candida albicans [9] = assay: Antifungal activity against fluconazole-susceptible Candida albicans ATCC 90028 in immunocompetent Balb/c mouse candidiasis model assessed as reduction in CFU count in kidney at 8 mg/kg/day, ip regime measured on day 7 post infection; type: functional, organism-based
Outline: (§2)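 Immunocompetent BALB/c mice, 10 per strain group, received 7 × 10^4 CFU of C. albicans in 200 µL saline via the lateral vein. Fluconazole was given i.p. at 8 mg/kg/day. On day 7, spleen and kidneys were weighed, homogenized, and plated on YPD agar (2 days, 30 °C) for CFU per gram of organ. Analysis used Wilcoxon rank-sum, P<0.05.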

Candida albicans [10] = assay: Antifungal activity against azole-susceptible Candida albicans isolate DSY294 in immunocompetent Balb/c mouse candidiasis model assessed as reduction in CFU count in kidney at 8 mg/kg/day, ip regime measured on day 7 post infection; type: functional, organism-based; outline: as §2
Candida albicans [11] = assay: Antifungal activity against fluconazole-susceptible Candida albicans ATCC 90028 in immunocompetent Balb/c mouse candidiasis model assessed as reduction in CFU count in spleen at 8 mg/kg/day, ip regime measured on day 7 post infection; type: functional, organism-based; outline: as §2
Candida albicans [12] = assay: Antifungal activity against azole-susceptible Candida albicans isolate DSY294 in immunocompetent Balb/c mouse candidiasis model assessed as reduction in CFU count in spleen at 8 mg/kg/day, ip regime measured on day 7 post infection; type: functional, organism-based; outline: as §2

With C/C=C/CNC(=N)NCCCCCCCCN1CCCCCCOc2cc(OCCCNC(=S)Nc3ccc4c(c3)C(=O)OC43c4ccc(O)cc4Oc4cc(O)ccc43)ccc2CNC(=N)NC1=O the Drug transport [1] was “Not Active”, the MIC (Candida albicans [2]) was 80 µM (≈ 78.1 µg/mL) and the Drug transport [3] was “Active”. For the same molecule, the Drug transport [4] was “Not Active” and the Drug transport [5] was “Active”.

In the case of OCCN1CCN(CCCN2c3ccccc3Sc3ccc(C(F)(F)F)cc32)CC1, the Activity (Candida albicans [6]) is reported as “Active”.

With CN(C)c1cccc2c(S(=O)(=O)NCCCCCCCCN3CCCCCCCCNC(=N)NC3=O)cccc12 the MIC (Candida albicans [2]) was > 125 µM, the Drug transport [7] was “Active” and the Drug transport [8] was “Active”.

For OC(Cn1cncn1)(Cn1cncn1)c1ccc(F)cc1F, the Activity (Candida albicans [9]) was “Active”, the Activity (Candida albicans [10]) was “Active” and the Activity (Candida albicans [11]) was “Active”. The Activity (Candida albicans [12]) was “Active”.

In the case of CN(C)c1cccc2c(S(=O)(=O)NC(=N)NCCCCCCCCN3CCCCCCCCNC(=N)NC3=O)cccc12, the MIC (Candida albicans [2]) is reported as > 125 µM, the Drug transport [7] is reported as “Active” and the Drug transport [8] is reported as “Active”.
